Reference: ChEMBL document CHEMBL1121627, “Structure--activity relationships in a series of novel 3,4-dihydro-4-oxopyrimido[4,5-b]quinoline-2-carboxylic acid antiallergy agents” (1980)
The source made the active and inactive calls.

Legend:
Rattus norvegicus [1] = assay: Antiallergic activity against reagin induced passive cutaneous anaphylaxis reaction in rats upon intravenous administration.; format: functional
Procedure, shortened: (§1)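 Rat passive cutaneous anaphylaxis. Just before challenge, controls for antihistamine, antiserotonin or nonspecific blockade are given intradermally: 60 µg histamine dihydrochloride and 0.5 µg serotonin-creatinine sulfate. Challenge is iv, 5 mg egg albumin with 2.5 mg Evan's Blue, given immediately after iv drug or 5 min after oral drug. Site scores are summed per group of 5 or 7 and expressed as % inhibition versus control. ED50 is taken from a by-eye dose-response curve, or from least-squares regression when n is larger.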

Rattus norvegicus [2] = assay: Antiallergic activity against reagin induced passive cutaneous anaphylaxis reaction in rats upon peroral administration.; format: functional; details: po; procedure, shortened: as §1
Rattus norvegicus [3] = assay: The compound was evaluated for antiallergic activity against reagin induced passive cutaneous anaphylaxis reaction in rats upon peroral administration; highest dose at which the compound was tested and found inactive; format: functional; details: po; procedure, shortened: as §1
Rattus norvegicus [4] = assay: The compound was evaluated for antiallergic activity against reagin induced passive cutaneous anaphylaxis reaction in rats upon peroral administration, pH dependent, more active when administered in solution of pH>/=10; format: functional; details: po; procedure, shortened: as §1
Rattus norvegicus [5] = assay: Inhibition of plasma histamine release induced by antigen challenge in rats assively sensitized with homologus antisera at an iv dose of 0.1 mg/kg; format: functional
Cavia porcellus = assay: Bronchoconstrictive effect of histamine aerosol in conscious guinea pigs at an iv dose of 30 mg/kg; Bronchoconstrictive effect is unaltered; format: functional, organism-based; set-up: dose 30 mg/kg
Rattus norvegicus [6] = assay: The compound was evaluated for antiallergic activity against reagin induced passive cutaneous anaphylaxis reaction in rats upon peroral administration, the dose at which the compound was tested and found inactive; format: functional; details: po; procedure, shortened: as §1
Rattus norvegicus [7] = assay: The compound was evaluated for antiallergic activity against reagin induced passive cutaneous anaphylaxis reaction in rats upon peroral administration, at this dose the compound tested was found inactive, and is highly active at the same dose if ad ministered in solution of pH >/=10; format: functional; details: po; procedure, shortened: as §1
Rattus norvegicus [8] = assay: The compound was evaluated for antiallergic activity against reagin induced passive cutaneous anaphylaxis reaction in rats upon peroral administration. at this dose the compound tested was found inactive; format: functional; details: po; procedure, shortened: as §1
Rattus norvegicus [9] = assay: The compound was evaluated for antiallergic activity against reagin induced passive cutaneous anaphylaxis reaction in rats upon peroral administration; at this dose the compound tested was found inactive; format: functional; details: po; procedure, shortened: as §1

CCOC(=O)c1nc(O)c2cc3cc(OC)c(OCC)cc3nc2n1
ED50 (Rattus norvegicus [1]): 0.007 mg/kg | ED50 (Rattus norvegicus [2]): 2 mg/kg

COc1cc2cc3c(O)nc(C(=O)NO)nc3nc2cc1OC
ED50 (Rattus norvegicus [1]): < 3 mg/kg | ED50 (Rattus norvegicus [3]): > 60 mg/kg

COc1cc2cc3c(O)nc(C)nc3nc2cc1OC
ED50 (Rattus norvegicus [1]): 0.4 mg/kg | ED50 (Rattus norvegicus [2]): 1 mg/kg

CCOC(=O)c1nc(O)c2cc3c(OC)ccc(OC)c3nc2n1
ED50 (Rattus norvegicus [1]): 0.6 mg/kg | ED50 (Rattus norvegicus [2]): 30 mg/kg

CCOC(=O)c1nc(O)c2cc3cc(O)ccc3nc2n1
ED50 (Rattus norvegicus [1]): 0.7 mg/kg | ED50 (Rattus norvegicus [4]): 10 mg/kg

CCCCOC(=O)c1nc(O)c2cc3ccccc3nc2n1
ED50 (Rattus norvegicus [1]): 0.06 mg/kg | ED50 (Rattus norvegicus [2]): 30 mg/kg

CCNC(=O)c1nc(O)c2cc3cc(OC)c(OC)cc3nc2n1
ED50 (Rattus norvegicus [1]): 3 mg/kg

CCOC(=O)c1nc(O)c2cc3cc(OCC)c(OC)cc3nc2n1
ED50 (Rattus norvegicus [1]): 0.002 mg/kg | ED50 (Rattus norvegicus [2]): 0.3 mg/kg

CCOC(=O)c1nc(=O)c2cc3cc(OC)c(OC)cc3nc2[nH]1 [PIROLATE]
ED50 (Rattus norvegicus [1]): 0.007 mg/kg | ED50 (Rattus norvegicus [2]): 1 mg/kg | inhibition in vivo at 0.1 mg/kg (Rattus norvegicus [5]): 92% | Activity (Cavia porcellus): inactive

CCOC(=O)c1nc(O)c2cc3cc(F)ccc3nc2n1
ED50 (Rattus norvegicus [1]): 0.3 mg/kg | ED50 (Rattus norvegicus [2]): 30 mg/kg

COc1cc2cc3c(O)nc(C(=O)[O-])nc3nc2cc1OC.[Na+]
ED50 (Rattus norvegicus [1]): 0.005 mg/kg | ED50 (Rattus norvegicus [2]): 10 mg/kg

CCOC(=O)c1nc(O)c2cc3cc4c(cc3nc2n1)OCO4
ED50 (Rattus norvegicus [1]): 0.5 mg/kg | ED50 (Rattus norvegicus [2]): 30 mg/kg

O=C([O-])c1cc(=O)c2c(OCC(O)COc3cccc4oc(C(=O)[O-])cc(=O)c34)cccc2o1.[Na+].[Na+] [CROMOLYN SODIUM]
ED50 (Rattus norvegicus [1]): 0.8 mg/kg | ED50 (Rattus norvegicus [6]): > 300 mg/kg

CCOC(=O)c1nc(O)c2cc3cc(OC)cc(OC)c3nc2n1
ED50 (Rattus norvegicus [1]): 0.5 mg/kg | ED50 (Rattus norvegicus [2]): 30 mg/kg

CCNC(=O)c1nc(O)c2cc3ccccc3nc2n1
ED50 (Rattus norvegicus [1]): 3 mg/kg

CCOC(=O)c1nc(O)c2cc3ccc(F)cc3nc2n1
ED50 (Rattus norvegicus [1]): 0.3 mg/kg | ED50 (Rattus norvegicus [2]): 30 mg/kg

CCOC(=O)c1nc(O)c2cc3ccc(OC)c(OC)c3nc2n1
ED50 (Rattus norvegicus [1]): 0.2 mg/kg | ED50 (Rattus norvegicus [2]): 60 mg/kg

CCCCOc1cc2nc3nc(C(=O)OCC)nc(O)c3cc2cc1OCC
ED50 (Rattus norvegicus [1]): 0.3 mg/kg | ED50 (Rattus norvegicus [2]): 5 mg/kg

CCOC(=O)c1nc(O)c2cc3cc(OCc4ccccc4)ccc3nc2n1
ED50 (Rattus norvegicus [1]): 0.9 mg/kg | ED50 (Rattus norvegicus [2]): 10 mg/kg

NC(=O)c1nc(O)c2cc3ccccc3nc2n1
ED50 (Rattus norvegicus [1]): 1.3 mg/kg | ED50 (Rattus norvegicus [2]): 60 mg/kg

CCOC(=O)c1nc(O)c2cc3ccccc3nc2n1
ED50 (Rattus norvegicus [1]): 0.1 mg/kg | ED50 (Rattus norvegicus [2]): 3 mg/kg

COc1cc2cc3c(O)nc(C(C)=O)nc3nc2cc1OC
ED50 (Rattus norvegicus [1]): 2 mg/kg | ED50 (Rattus norvegicus [3]): > 10 mg/kg

O=C(O)c1nc2nc3ccccc3cc2c(=O)[nH]1
ED50 (Rattus norvegicus [1]): 0.2 mg/kg | ED50 (Rattus norvegicus [2]): 25 mg/kg

CCOC(=O)c1nc(O)c2cc3cc(O)c(OC)cc3nc2n1
ED50 (Rattus norvegicus [1]): 0.001 mg/kg | ED50 (Rattus norvegicus [7]): > 10 mg/kg

CCOC(=O)c1nc(O)c2cc3cc(OC(C)=O)c(OC)cc3nc2n1
ED50 (Rattus norvegicus [1]): 0.007 mg/kg | ED50 (Rattus norvegicus [4]): 10 mg/kg

CCOC(=O)CNC(=O)c1nc(O)c2cc3cc(OC)c(OC)cc3nc2n1
ED50 (Rattus norvegicus [1]): 6 mg/kg

COc1cc2cc3c(=O)[nH]c(=O)[nH]c3nc2cc1OC
ED50 (Rattus norvegicus [1]): 3 mg/kg

CCOC(=O)c1nc(O)c2cc3ccc(OC)cc3nc2n1
ED50 (Rattus norvegicus [1]): 0.8 mg/kg | ED50 (Rattus norvegicus [2]): 10 mg/kg

CCOC(=O)c1nc(O)c2cc3cc(Cl)ccc3nc2n1
ED50 (Rattus norvegicus [1]): 0.4 mg/kg | ED50 (Rattus norvegicus [2]): 30 mg/kg

CCOC(=O)c1nc(O)c2cc3cc4c(cc3nc2n1)OCCO4
ED50 (Rattus norvegicus [1]): 1 mg/kg

CNC(=O)c1nc(O)c2cc3cc(OC)c(OC)cc3nc2n1
ED50 (Rattus norvegicus [1]): 3 mg/kg

COc1cc2cc3c(O)ncnc3nc2cc1OC
ED50 (Rattus norvegicus [1]): 3 mg/kg

CCOC(=O)CCCn1c(C(=O)OCC)nc2nc3cc(OC)c(OC)cc3cc2c1=O
ED50 (Rattus norvegicus [1]): 0.1 mg/kg | ED50 (Rattus norvegicus [6]): > 10 mg/kg

CCOC(=O)c1nc(O)c2cc3cc(Sc4ccc(OC)cc4)ccc3nc2n1
ED50 (Rattus norvegicus [1]): 3 mg/kg | ED50 (Rattus norvegicus [2]): 30 mg/kg

CCOC(=O)c1nc(O)c2cc3cc([S+](C)[O-])ccc3nc2n1 (centres undefined)
ED50 (Rattus norvegicus [1]): 0.2 mg/kg | ED50 (Rattus norvegicus [2]): 30 mg/kg

COc1cc2cc3c(O)nc(C(N)=O)nc3nc2cc1OC
ED50 (Rattus norvegicus [1]): 3 mg/kg | ED50 (Rattus norvegicus [2]): 30 mg/kg

CCCCOC(=O)c1nc(O)c2cc3cc(O)c(OC)cc3nc2n1
ED50 (Rattus norvegicus [1]): 0.008 mg/kg | ED50 (Rattus norvegicus [4]): 10 mg/kg

COc1cc2cc3c(O)nc(-c4ccccc4)nc3nc2cc1OC
ED50 (Rattus norvegicus [1]): 3 mg/kg

CCOC(=O)c1nc2nc3cc(OC)c(OC)cc3cc2c(=O)n1C
ED50 (Rattus norvegicus [1]): 0.8 mg/kg | ED50 (Rattus norvegicus [6]): > 30 mg/kg

COc1cc2nc3nc(C(=O)O)nc(O)c3cc2cc1O
ED50 (Rattus norvegicus [1]): < 0.01 mg/kg | ED50 (Rattus norvegicus [7]): > 3 mg/kg

CCOC(=O)c1nc(O)c2cc3cc(OCC)c(OCC)cc3nc2n1
ED50 (Rattus norvegicus [1]): 0.01 mg/kg | ED50 (Rattus norvegicus [2]): 1 mg/kg

CCOC(=O)c1nc(O)c2cc3cc(OC)c(OCc4ccccc4)cc3nc2n1
ED50 (Rattus norvegicus [1]): 0.8 mg/kg | ED50 (Rattus norvegicus [8]): > 30 mg/kg

CCOC(=O)c1nc(O)c2cc3c(Cl)cccc3nc2n1
ED50 (Rattus norvegicus [1]): 0.2 mg/kg | ED50 (Rattus norvegicus [2]): 30 mg/kg

CCc1nc(O)c2cc3cc(OC)c(OC)cc3nc2n1
ED50 (Rattus norvegicus [1]): 3 mg/kg | ED50 (Rattus norvegicus [3]): > 60 mg/kg

COc1cc2cc3c(O)nc(C(=O)OCCO)nc3nc2cc1OC
ED50 (Rattus norvegicus [1]): < 0.03 mg/kg | ED50 (Rattus norvegicus [2]): 10 mg/kg

CCOC(=O)c1nc(O)c2cc3cc(OCC)c(OCc4ccccc4)cc3nc2n1
ED50 (Rattus norvegicus [1]): 0.9 mg/kg | ED50 (Rattus norvegicus [9]): > 30 mg/kg

COc1cc2cc3c(O)nc(C(F)(F)F)nc3nc2cc1OC
ED50 (Rattus norvegicus [1]): > 10 mg/kg

CCOC(=O)c1nc(O)c2cc3cc(OCc4ccccc4)c(OC)cc3nc2n1
ED50 (Rattus norvegicus [1]): 3 mg/kg | ED50 (Rattus norvegicus [9]): > 10 mg/kg

O=C(O)c1nc(O)c2cc3cc(O)ccc3nc2n1
ED50 (Rattus norvegicus [1]): 0.01 mg/kg | ED50 (Rattus norvegicus [7]): > 10 mg/kg

CCOC(=O)c1nc(O)c2c(-c3ccccc3)c3ccccc3nc2n1
ED50 (Rattus norvegicus [1]): 0.3 mg/kg | ED50 (Rattus norvegicus [2]): 10 mg/kg

CCOC(=O)c1nc(O)c2cc3cc(SC)ccc3nc2n1
ED50 (Rattus norvegicus [1]): 0.1 mg/kg | ED50 (Rattus norvegicus [2]): 8 mg/kg

CCCCOC(=O)c1nc(O)c2cc3cc(OC)c(OC)cc3nc2n1
ED50 (Rattus norvegicus [1]): 0.003 mg/kg | ED50 (Rattus norvegicus [2]): 10 mg/kg

CCOC(=O)c1nc(O)c2cc3cc(OC)ccc3nc2n1
ED50 (Rattus norvegicus [1]): 0.03 mg/kg | ED50 (Rattus norvegicus [2]): 20 mg/kg

CCOC(=O)c1nc(O)c2cc3cc(OC)c(OC)c(OC)c3nc2n1
ED50 (Rattus norvegicus [1]): 0.8 mg/kg | ED50 (Rattus norvegicus [2]): 10 mg/kg

CCOC(=O)c1nc(O)c2cc3cc(OC)c(O)cc3nc2n1
ED50 (Rattus norvegicus [1]): 1 mg/kg | ED50 (Rattus norvegicus [7]): > 3 mg/kg

CCOC(=O)Cn1c(C(=O)OCC)nc2nc3cc(OC)c(OC)cc3cc2c1=O
ED50 (Rattus norvegicus [1]): 3 mg/kg
